“Also recorded” adds a separate entry of the source.
How the values were obtained:
[1] = In vitro intrinsic and hepatic clearance, human; assay type: in vitro ADME
[2] = In vitro intrinsic and hepatic clearance, rat; assay type: in vitro ADME
Male C57Bl/6 mice = assay: Behavioral convulsions, modified Racine score; assay type: in vivo; conditions: for behavioral convulsions (modified Racine score 0–5): 10% Tween 80, monitored 3 h, n = 3
How it was run: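 Male C57Bl/6 mice (25–30 g) got a single ip dose of test compound (100 mg/kg) or a reference mGlu5 ago-PAM (1 or 3 mg/kg). Behavior was watched continuously for 3 h and convulsions were scored on a modified Racine scale (0–5).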

[3] = Plasma free fraction, human plasma; assay type: in vitro ADME
[4] = Plasma free fraction, rat plasma; assay type: in vitro ADME
rat mGlu1 WT receptors = rat mGlu1 WT receptors (Rattus norvegicus, UniProt P23385); assay: Calcium mobilization concentration-response curves on rat mGlu1; assay type: cell-based
[5] = Ex vivo metabolism/stability in human plasma; assay type: in vitro ADME; conditions: 10 μM incubation, 37 °C, 4 h, mass spectrometry
How it was run: (§1)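 Test compound at 10 μM incubation concentration in rat or human plasma at 37 °C. Samples were taken at 0 and 4 h and analysed by mass spectrometry for remaining parent and for metabolites formed.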

[6] = Ex vivo metabolism/stability in rat plasma; assay type: in vitro ADME; conditions: 10 μM incubation, 37 °C, 4 h, mass spectrometry
How it was run: as §1

human mGlu1 WT receptor [7] = target: T1, human mGlu1 WT receptor (Homo sapiens, UniProt Q13255); assay: Calcium mobilization mGlu1 assay; assay type: cell-based
[8] = system: CA3 pyramidal cell body layer in a mouse hippocampal slice preparation; assay: Extracellular recording of spontaneous spike
How it was run: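 Hippocampal slices with extracellular recording from the CA3 pyramidal cell body layer. Frequency of spontaneous activity was tracked before, during and after bath application and washout of test compound (10 μM) or DHPG (50 μM, positive control). Each was compared with baseline by paired t test, n = 6 per treatment.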

human mGlu1 WT receptor [9] = target: T1, human mGlu1 WT receptor; assay: Fold-shift of glutamate concentration-response curve, human mGlu1 WT cells; assay type: cell-based; conditions: 10 μM compound
hmGlu4 = hmGlu4 (Homo sapiens, UniProt Q14833); assay: Calcium mobilization assay, mGlu4 PAM activity; assay type: cell-based; conditions: n = 3 in triplicate
mGlu2 = assay: Standard fold-shift selectivity assay; assay type: cell-based; conditions: 10 μM compound
[10] = system: human mGlu1 mutant receptors (P729T, A683E, Y632H, P1014S); assay type: cell-based; conditions: noted at compound concentrations above 1 μM
Rat iv PK = assay type: in vivo; conditions: rat iv PK (0.2 mg/kg)

T1 sequence (Q13255 19-1194): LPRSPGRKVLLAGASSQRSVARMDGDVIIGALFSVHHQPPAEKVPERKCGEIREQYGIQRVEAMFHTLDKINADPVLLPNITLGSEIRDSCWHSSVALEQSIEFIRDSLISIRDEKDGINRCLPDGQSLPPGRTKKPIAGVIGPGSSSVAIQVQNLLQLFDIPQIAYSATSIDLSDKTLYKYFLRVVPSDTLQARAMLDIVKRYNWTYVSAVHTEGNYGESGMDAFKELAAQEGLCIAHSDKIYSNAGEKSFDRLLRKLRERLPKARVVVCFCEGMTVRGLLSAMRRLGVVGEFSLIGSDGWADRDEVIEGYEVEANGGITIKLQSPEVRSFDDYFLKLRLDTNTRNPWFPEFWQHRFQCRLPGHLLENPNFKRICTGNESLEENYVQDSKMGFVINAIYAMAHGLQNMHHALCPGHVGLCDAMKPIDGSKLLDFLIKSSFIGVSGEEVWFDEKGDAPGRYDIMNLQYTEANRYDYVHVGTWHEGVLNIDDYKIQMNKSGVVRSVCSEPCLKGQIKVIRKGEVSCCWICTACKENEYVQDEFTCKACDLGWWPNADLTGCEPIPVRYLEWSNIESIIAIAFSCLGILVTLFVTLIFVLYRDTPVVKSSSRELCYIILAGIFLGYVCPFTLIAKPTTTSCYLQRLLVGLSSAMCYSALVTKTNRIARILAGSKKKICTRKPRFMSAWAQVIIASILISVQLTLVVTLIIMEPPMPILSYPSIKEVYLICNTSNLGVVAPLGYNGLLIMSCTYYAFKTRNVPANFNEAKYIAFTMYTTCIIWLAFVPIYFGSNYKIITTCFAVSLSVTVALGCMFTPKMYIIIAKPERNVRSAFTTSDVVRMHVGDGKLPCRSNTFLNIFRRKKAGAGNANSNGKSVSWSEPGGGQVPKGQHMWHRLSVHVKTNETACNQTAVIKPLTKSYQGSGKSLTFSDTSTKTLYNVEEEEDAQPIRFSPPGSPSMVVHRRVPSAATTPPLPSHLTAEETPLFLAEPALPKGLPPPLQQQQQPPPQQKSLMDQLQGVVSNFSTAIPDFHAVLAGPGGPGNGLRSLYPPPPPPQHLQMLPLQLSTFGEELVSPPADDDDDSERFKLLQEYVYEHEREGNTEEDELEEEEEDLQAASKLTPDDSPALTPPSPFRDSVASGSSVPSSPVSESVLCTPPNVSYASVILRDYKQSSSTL
Sequence of rat mGlu1 WT receptors (P23385 19-1199): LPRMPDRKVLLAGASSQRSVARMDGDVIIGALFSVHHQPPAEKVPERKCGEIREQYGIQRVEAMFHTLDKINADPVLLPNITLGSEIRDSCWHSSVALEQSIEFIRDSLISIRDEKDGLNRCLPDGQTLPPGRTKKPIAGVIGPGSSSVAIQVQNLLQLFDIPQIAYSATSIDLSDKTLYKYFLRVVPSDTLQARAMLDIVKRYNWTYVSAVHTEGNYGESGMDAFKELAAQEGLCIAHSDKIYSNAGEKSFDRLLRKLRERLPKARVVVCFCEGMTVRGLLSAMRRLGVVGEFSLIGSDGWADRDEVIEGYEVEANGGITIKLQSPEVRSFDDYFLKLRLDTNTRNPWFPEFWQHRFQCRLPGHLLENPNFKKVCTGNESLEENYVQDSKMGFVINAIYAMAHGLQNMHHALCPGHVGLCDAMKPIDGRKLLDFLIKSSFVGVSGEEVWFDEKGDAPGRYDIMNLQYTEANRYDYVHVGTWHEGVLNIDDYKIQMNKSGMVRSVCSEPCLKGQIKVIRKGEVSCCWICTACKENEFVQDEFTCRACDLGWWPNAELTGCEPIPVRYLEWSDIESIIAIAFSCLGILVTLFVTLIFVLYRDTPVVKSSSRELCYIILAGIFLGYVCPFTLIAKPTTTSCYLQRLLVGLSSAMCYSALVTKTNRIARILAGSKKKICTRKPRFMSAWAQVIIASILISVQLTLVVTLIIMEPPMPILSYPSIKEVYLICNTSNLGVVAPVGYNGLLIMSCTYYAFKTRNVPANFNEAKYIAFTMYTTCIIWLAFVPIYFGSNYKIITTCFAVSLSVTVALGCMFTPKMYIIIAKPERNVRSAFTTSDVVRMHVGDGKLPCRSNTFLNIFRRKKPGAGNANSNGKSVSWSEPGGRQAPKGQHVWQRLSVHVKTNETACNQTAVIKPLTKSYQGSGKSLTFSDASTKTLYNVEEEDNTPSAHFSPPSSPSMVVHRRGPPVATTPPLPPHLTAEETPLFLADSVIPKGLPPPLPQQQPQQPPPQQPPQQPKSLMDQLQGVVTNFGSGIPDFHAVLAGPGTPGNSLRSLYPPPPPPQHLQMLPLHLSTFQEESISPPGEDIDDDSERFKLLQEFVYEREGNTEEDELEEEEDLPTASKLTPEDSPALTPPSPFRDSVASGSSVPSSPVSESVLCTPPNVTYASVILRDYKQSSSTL
Sequence of hmGlu4 (Q14833 33-912): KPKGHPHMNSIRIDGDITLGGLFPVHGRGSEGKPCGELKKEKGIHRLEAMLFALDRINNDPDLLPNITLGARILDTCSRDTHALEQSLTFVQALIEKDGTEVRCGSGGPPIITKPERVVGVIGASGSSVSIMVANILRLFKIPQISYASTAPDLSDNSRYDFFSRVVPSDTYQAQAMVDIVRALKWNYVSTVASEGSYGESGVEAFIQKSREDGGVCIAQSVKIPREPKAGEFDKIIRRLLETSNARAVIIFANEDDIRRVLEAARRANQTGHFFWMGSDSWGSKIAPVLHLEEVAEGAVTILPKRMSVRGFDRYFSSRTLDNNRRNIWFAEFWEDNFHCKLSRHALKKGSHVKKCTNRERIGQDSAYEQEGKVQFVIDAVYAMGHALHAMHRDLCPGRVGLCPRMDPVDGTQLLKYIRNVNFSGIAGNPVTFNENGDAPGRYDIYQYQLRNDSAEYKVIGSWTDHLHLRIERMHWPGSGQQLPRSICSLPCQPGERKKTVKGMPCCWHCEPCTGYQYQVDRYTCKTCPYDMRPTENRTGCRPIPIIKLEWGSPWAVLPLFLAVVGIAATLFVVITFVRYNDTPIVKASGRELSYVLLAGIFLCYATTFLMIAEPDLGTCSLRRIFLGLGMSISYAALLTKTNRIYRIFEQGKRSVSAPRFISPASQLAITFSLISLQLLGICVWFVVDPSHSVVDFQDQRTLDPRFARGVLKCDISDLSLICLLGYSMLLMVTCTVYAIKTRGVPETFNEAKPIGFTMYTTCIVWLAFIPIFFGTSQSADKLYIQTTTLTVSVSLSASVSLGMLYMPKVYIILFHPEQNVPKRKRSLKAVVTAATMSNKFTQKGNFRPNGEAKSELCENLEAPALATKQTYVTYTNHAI

Compound: O=C(Nc1nc(C(F)(F)F)co1)C1c2ccccc2Oc2ccccc21 [compound 5, reference compound]
- human CLINT [1]: 262 mL/min/kg
- rat CLHEP [2]: 63.3 mL/min/kg
- rat CLINT [2]: 661 mL/min/kg
- behavioral convulsions (modified Racine score 0–5) (Male C57Bl/6 mice; 100 mg/kg ip): no adverse effects

Compound: O=C(Nc1ccc(N2C(=O)c3cccc(Cl)c3C2=O)c(Cl)c1)c1ncccc1Cl [compound 8, reference compound]
- human CLINT [1]: 17.2 mL/min/kg
- rat CLINT [2]: 39.9 mL/min/kg
- human fu plasma [3]: unstable
- rat fu plasma [4]: unstable

Compound: Cc1ccoc1C(=O)Nc1ccc(N2C(=O)c3ccc(Cl)cc3C2=O)c(Cl)c1 [17d, N-(3-Chloro-4-(5-chloro-1,3-dioxoisoindolin-2-yl)phenyl)-3-methylfuran-2-carboxamide]
- rat mGlu1 pEC50 (rat mGlu1 WT receptors): 6.95 ± 0.13
- human CLINT [1]: 2.90 mL/min/kg
- rat CLHEP [2]: 17.2 mL/min/kg
- rat CLINT [2]: 22.8 mL/min/kg
- human fu plasma [3]: unstable
- rat fu plasma [4]: unstable
- parent compound remaining in human plasma [5]: no parent 17d remains
- parent compound remaining in rat plasma [6]: no parent 17d remains
- behavioral convulsions (modified Racine score 0–5) (Male C57Bl/6 mice; 100 mg/kg ip): no measurable behavioral disturbances at any time point; also recorded: no adverse effects

Compound: O=C(Nc1ccc(N2C(=O)c3ccccc3C2=O)c(Cl)c1)c1cncs1 [9i]
- mGlu1 PAM activity in words (human mGlu1 WT receptor [7]): inactive

Compound: N[C@H](C(=O)O)c1cc(O)cc(O)c1 [DHPG, S-3,5-dihydroxyphe-nylglycine, reference compound]
- induction of epileptiform activity in CA3 ([8]; 50 μM, positive control): induced marked epileptiform activity

Compound: C[C@@H](NC(=O)c1ccc(C#Cc2cccc(F)c2)cn1)C(C)(C)O [compound 18, (R)-5-((3-fluorophenyl)ethynyl)-N-(3-hydroxy-3-methylbutan-2-yl)picolinamide, reference compound]
- time of peak convulsion responses after administration (Male C57Bl/6 mice; 1 or 3 mg/kg ip): approximately 5 min
- behavioral convulsions (modified Racine score 0–5) (Male C57Bl/6 mice; 1 or 3 mg/kg ip): severe, dose-dependent behavioral manifestations of seizure activity; also recorded: Severe, dose-dependent behavioral convulsions

Compound: Cc1ccoc1C(=O)Nc1ccc(N2C(=O)c3ccc(F)cc3C2=O)c(Cl)c1 [17f, N-(3-Chloro-4-(5-fluoro-1,3-dioxoisoindolin-2-yl)phenyl)-3-methylfuran-2-carboxamide]
- agonism at the highest concentration (human mGlu1 WT receptor [9]): < 20%

Compound: Cc1ccoc1C(=O)Nc1ccc(N2C(=O)c3cccc(Cl)c3C2=O)c(Cl)c1 [17c, N-(3-Chloro-4-(4-chloro-1,3-dioxoisoindolin-2-yl)phenyl)-3-methylfuran-2-carboxamide]
- hmGlu4 pEC50 (±SEM) (hmGlu4): 5.94 ± 0.22

Compound: O=C(Nc1ccc(N2C(=O)c3ccccc3C2=O)c(Cl)c1)c1coc2ccccc12 [10n]
- mGlu1 PAM activity in words (human mGlu1 WT receptor [7]): inactive

Compound: Cc1ccoc1C(=O)Nc1ccc(N2C(=O)c3cccc(F)c3C2=O)c(Cl)c1 [17e, N-(3-Chloro-4-(4-fluoro-1,3-dioxoisoindolin-2-yl)phenyl)-3-methylfuran-2-carboxamide]
- hmGlu4 pEC50 (±SEM) (hmGlu4): 5.95 ± 0.16
- fold shift of glutamate CRC at mGlu2 (mGlu2): < 2 fold
- ago-PAM activity across all four mutants [10]: ≤ 40%
- human CLHEP [1]: 2.70 mL/min/kg
- human CLINT [1]: 3.10 mL/min/kg
- rat CLHEP [2]: 52.3 mL/min/kg
- rat CLINT [2]: 207 mL/min/kg
- induction of epileptiform activity in CA3 ([8]; 10 μM bath application): did not induce epileptiform activity; also recorded: does not induce epileptiform activity
- behavioral convulsions (modified Racine score 0–5) (Male C57Bl/6 mice; 100 mg/kg ip): no measurable behavioral disturbances at any time point; also recorded: no adverse effects

Compound: O=C(Nc1ccc(N2C(=O)c3ccccc3C2=O)c(Cl)c1)C1CCCO1 (stereo not drawn) [9n]
- mGlu1 PAM activity in words (human mGlu1 WT receptor [7]): inactive

Compound: O=C(Nc1ccc(N2C(=O)c3ccccc3C2=O)c(Cl)c1)c1cnco1 [9d]
- mGlu1 PAM activity in words (human mGlu1 WT receptor [7]): inactive

Compound: O=C(Nc1ccc(N2C(=O)c3ccccc3C2=O)c(Cl)c1)c1ncco1 [9e]
- mGlu1 PAM activity in words (human mGlu1 WT receptor [7]): inactive

Compound: O=C(Nc1ccc(N2C(=O)c3ccccc3C2=O)c(Cl)c1)c1cc2ccccc2o1 [10m]
- mGlu1 PAM activity in words (human mGlu1 WT receptor [7]): inactive

Compound: Cc1ccoc1C(=O)Nc1ccc(N2C(=O)c3ccncc3C2=O)c(Cl)c1 [17g, N-(3-Chloro-4-(1,3-dioxo-1,3-dihydro-2H-pyrrolo[3,4-c]-pyridin-2-yl)phenyl)-3-methylfuran-2-carboxamide]
- rat mGlu1 pEC50 (rat mGlu1 WT receptors): 6.95 ± 0.15
- human CLINT [1]: 167 mL/min/kg
- rat CLHEP [2]: 59.7 mL/min/kg
- rat CLINT [2]: 405 mL/min/kg
- human fu plasma [3]: unstable
- CLp (Rat iv PK): 382 mL/min/kg
- clearance (Rat iv PK; rat, plasma, iv, 0.2 mg/kg, CLp): 283 mL/min/kg
- behavioral convulsions (modified Racine score 0–5) (Male C57Bl/6 mice; 100 mg/kg ip): no measurable behavioral disturbances at any time point; also recorded: no adverse effects

Reference: publication PMC4839290 (Journal of medicinal chemistry, 2015)
